Measured values: ChEMBL document CHEMBL4431385, “Substituted tetracyclic indole core derivatives of HCV NS5A inhibitor MK-8742” (Bioorg Med Chem Lett, 2016)
Substitutions are numbered along the chain they refer to.

Legend:
[1] = test system: Nonstructural protein 5A (Hepatitis C virus), Q5L478 [UNDEFINED MUTATION]; test: Inhibition of HCV GT1a NS5A L31V mutant assessed as suppression of replicon RNA level by real-time PCR analysis; conditions: Hepatitis C virus subtype 1a
[2] = target: T1, Nonstructural protein 5A (Hepatitis C virus) (UniProt Q5L478); test: Inhibition of HCV GT1b NS5A assessed as suppression of replicon RNA level by real-time PCR analysis; conditions: Hepatitis C virus subtype 1b
T1 sequence (whole entry): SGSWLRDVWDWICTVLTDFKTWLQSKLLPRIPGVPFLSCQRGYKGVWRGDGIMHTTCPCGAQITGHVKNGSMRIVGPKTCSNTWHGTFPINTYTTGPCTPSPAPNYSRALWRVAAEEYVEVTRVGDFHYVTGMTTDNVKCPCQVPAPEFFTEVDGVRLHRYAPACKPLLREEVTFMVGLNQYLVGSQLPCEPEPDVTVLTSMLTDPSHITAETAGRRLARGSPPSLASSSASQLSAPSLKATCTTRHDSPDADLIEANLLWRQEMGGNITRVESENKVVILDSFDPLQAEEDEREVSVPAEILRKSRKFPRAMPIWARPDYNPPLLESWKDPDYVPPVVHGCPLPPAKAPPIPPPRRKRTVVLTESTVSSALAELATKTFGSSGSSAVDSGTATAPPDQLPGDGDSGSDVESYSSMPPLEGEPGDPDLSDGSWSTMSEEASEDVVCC

[3] = target: T1, Nonstructural protein 5A (Hepatitis C virus); test: Inhibition of HCV GT2b NS5A assessed as suppression of replicon RNA level by real-time PCR analysis; conditions: Hepatitis C virus subtype 2b
Method in brief: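 GT2b replicon, which carries the naturally occurring NS5A 31M resistance-associated variant; potency given as EC90 in nM.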

[4] = test system: T2, Nonstructural protein 5A (Hepatitis C virus), Q5L478 [Y93H]; test: Inhibition of HCV GT1a NS5A Y93H mutant assessed as suppression of replicon RNA level by real-time PCR analysis; conditions: Hepatitis C virus subtype 1a
T2 sequence (whole entry): T1 sequence (whole entry) with Y93H

[5] = target: T1, Nonstructural protein 5A (Hepatitis C virus); test: Inhibition of HCV GT3a NS5A assessed as suppression of replicon RNA level by real-time PCR analysis; conditions: Hepatitis C virus subtype 3a
[6] = target: T1, Nonstructural protein 5A (Hepatitis C virus); test: Inhibition of HCV GT1a NS5A assessed as suppression of replicon RNA level by real-time PCR analysis; conditions: Hepatitis C virus subtype 1a

CCCCOc1cccc(C2Oc3cc(-c4cnc([C@@H]5C[C@@H](F)CN5C(=O)[C@@H](NC(=O)OC)C(C)C)[nH]4)cc(F)c3-c3cc4cc(-c5cnc([C@@H]6C[C@@H](F)CN6C(=O)[C@@H](NC(=O)OC)C(C)C)[nH]5)ccc4n32)c1 (some centres undefined)
EC90 [1]: 4 nM | EC90 [2]: 0.008 nM | EC90 [3]: 126 nM | EC90 [4]: 0.1 nM

COC(=O)N[C@H](C(=O)N1C[C@H](F)C[C@H]1c1ncc(-c2cc(F)c3c(c2)OC(c2cccc(OC(C)C)c2)n2c-3cc3cc(-c4cnc([C@@H]5C[C@@H](F)CN5C(=O)[C@@H](NC(=O)OC)C(C)C)[nH]4)ccc32)[nH]1)C(C)C (some centres undefined)
EC90 [5]: 1 nM | EC90 [1]: 4 nM | EC90 [6]: 0.01 nM | EC90 [3]: 122 nM | EC90 [4]: 0.1 nM

COC(=O)N[C@H](C(=O)N1CCC[C@H]1c1ncc(-c2cc(F)c3c(c2)OC(c2cc(OC)cc(OC)c2)n2c-3cc3cc(-c4cnc([C@@H]5CCCN5C(=O)[C@@H](NC(=O)OC)C(C)C)[nH]4)ccc32)[nH]1)C(C)C (some centres undefined)
EC90 [5]: 0.06 nM | EC90 [1]: 0.1 nM | EC90 [6]: 0.004 nM | EC90 [3]: 0.6 nM | EC90 [4]: 3 nM

COC(=O)N[C@H](C(=O)N1CCC[C@H]1c1ncc(-c2cc(F)c3c(c2)OC(c2cccc(OC(C)C)c2)n2c-3cc3cc(-c4cnc([C@@H]5CCCN5C(=O)[C@@H](NC(=O)OC)C(C)C)[nH]4)ccc32)[nH]1)C(C)C (some centres undefined)
EC90 [5]: 0.05 nM | EC90 [1]: 0.2 nM | EC90 [6]: 0.01 nM | EC90 [3]: 18 nM | EC90 [4]: 6 nM

COC(=O)N[C@H](C(=O)N1CCC[C@H]1c1ncc(-c2cc3c(c(C4CC4)c2)-c2cc4cc(-c5cnc([C@@H]6CCCN6C(=O)[C@@H](NC(=O)OC)C(C)C)[nH]5)ccc4n2CO3)[nH]1)C(C)C
EC90 [5]: 74 nM | EC90 [1]: 0.7 nM | EC90 [6]: 0.7 nM | EC90 [3]: 454 nM | EC90 [4]: 890 nM

COC(=O)N[C@H](C(=O)N1C[C@H](F)C[C@H]1c1ncc(-c2cc(F)c3c(c2)OC(c2cccc(O[C@@H]4CCOC4)c2)n2c-3cc3cc(-c4cnc([C@@H]5C[C@@H](F)CN5C(=O)[C@@H](NC(=O)OC)C(C)C)[nH]4)ccc32)[nH]1)C(C)C (mixture of isomers)
EC90 [5]: 2 nM | EC90 [1]: 7 nM | EC90 [6]: 0.04 nM | EC90 [3]: 2 nM | EC90 [4]: 1 nM

COC(=O)N[C@H](C(=O)N1CCC[C@H]1c1ncc(-c2ccc3c(c2)OC(c2cc(Cl)cc(OC)c2)n2c-3cc3cc(-c4cnc([C@@H]5CCCN5C(=O)[C@@H](NC(=O)OC)C(C)C)[nH]4)ccc32)[nH]1)C(C)C (mixture of isomers)
EC90 [5]: 0.8 nM | EC90 [1]: 0.2 nM | EC90 [6]: 0.03 nM | EC90 [3]: 202 nM | EC90 [4]: 15 nM

COC(=O)N[C@H](C(=O)N1C[C@H](F)C[C@H]1c1ncc(-c2cc(F)c3c(c2)OC(c2ccc(OC(F)(F)F)cc2)n2c-3cc3cc(-c4cnc([C@@H]5C[C@@H](F)CN5C(=O)[C@@H](NC(=O)OC)C(C)C)[nH]4)ccc32)[nH]1)C(C)C (some centres undefined)
EC90 [5]: 1 nM | EC90 [6]: 0.01 nM | EC90 [3]: 35 nM | EC90 [4]: 0.2 nM

CCOc1cccc(C2Oc3cc(-c4cnc([C@@H]5CCCN5C(=O)[C@@H](NC(=O)OC)C(C)C)[nH]4)cc(F)c3-c3cc4cc(-c5cnc([C@@H]6CCCN6C(=O)[C@@H](NC(=O)OC)C(C)C)[nH]5)ccc4n32)c1 (some centres undefined)
EC90 [5]: 0.02 nM | EC90 [1]: 0.2 nM | EC90 [6]: 0.01 nM | EC90 [3]: 8 nM | EC90 [4]: 2 nM

COC(=O)N[C@H](C(=O)N1CCC[C@H]1c1ncc(-c2ccc3c(c2)cc2n3C(c3cccc(OC(C)C)c3)Oc3cc(-c4cnc([C@@H]5C[C@@H](F)CN5C(=O)[C@@H](NC(=O)OC)C(C)C)[nH]4)cc(F)c3-2)[nH]1)C(C)C (some centres undefined)
EC90 [5]: 0.07 nM | EC90 [1]: 0.6 nM | EC90 [6]: 0.01 nM | EC90 [3]: 28 nM | EC90 [4]: 0.9 nM

CCOc1cccc(C2Oc3cc(-c4cnc([C@@H]5CCCN5C(=O)[C@@H](NC(=O)OC)C(C)C)[nH]4)ccc3-c3cc4cc(-c5cnc([C@@H]6CCCN6C(=O)[C@@H](NC(=O)OC)C(C)C)[nH]5)ccc4n32)c1 (some centres undefined)
EC90 [5]: 0.2 nM | EC90 [1]: 0.9 nM | EC90 [6]: 0.02 nM | EC90 [3]: 22 nM | EC90 [4]: 16 nM

COC(=O)N[C@H](C(=O)N1CCC[C@H]1c1ncc(-c2ccc3c(c2)OC(c2ccc(OC)cc2)n2c-3cc3cc(-c4cnc([C@@H]5CCCN5C(=O)[C@@H](NC(=O)OC)C(C)C)[nH]4)ccc32)[nH]1)C(C)C (some centres undefined)
EC90 [6]: 0.04 nM | EC90 [3]: 15 nM | EC90 [4]: 82 nM

COC(=O)N[C@H](C(=O)N1CCC[C@H]1c1ncc(-c2ccc3c(c2)OCn2c-3c(Cc3ccccc3)c3cc(-c4cnc([C@@H]5CCCN5C(=O)[C@@H](NC(=O)OC)C(C)C)[nH]4)ccc32)[nH]1)C(C)C
EC90 [1]: 9 nM | EC90 [6]: 0.1 nM | EC90 [2]: 0.01 nM | EC90 [3]: 28 nM | EC90 [4]: 187 nM

COC(=O)N[C@H](C(=O)N1CCC[C@H]1c1ncc(-c2ccc3c(c2)cc2n3C(c3cccc(OC(F)F)c3)Oc3cc(-c4cnc([C@@H]5C[C@@H](F)CN5C(=O)[C@@H](NC(=O)OC)C(C)C)[nH]4)cc(F)c3-2)[nH]1)C(C)C (some centres undefined)
EC90 [5]: 0.2 nM | EC90 [1]: 0.7 nM | EC90 [6]: 0.002 nM | EC90 [3]: 22 nM | EC90 [4]: 0.3 nM

COC(=O)N[C@H](C(=O)N1CCC[C@H]1c1ncc(-c2ccc3c(c2)OCn2c-3cc3c(F)c(-c4cnc([C@@H]5CCCN5C(=O)[C@@H](NC(=O)OC)C(C)C)[nH]4)ccc32)[nH]1)C(C)C
EC90 [6]: > 0.8 nM | EC90 [2]: > 0.5 nM

COC(=O)N[C@H](C(=O)N1CCC[C@H]1c1ncc(-c2ccc3c(c2)OC(c2cc(OC)cc(OC)c2)n2c-3cc3cc(-c4cnc([C@@H]5CCCN5C(=O)[C@@H](NC(=O)OC)C(C)C)[nH]4)ccc32)[nH]1)C(C)C (some centres undefined)
EC90 [5]: 0.08 nM | EC90 [1]: 0.3 nM | EC90 [6]: 0.004 nM | EC90 [3]: 11 nM | EC90 [4]: 8 nM

COC(=O)N[C@H](C(=O)N1CCC[C@H]1c1ncc(-c2ccc3c(c2)OC(c2cccc(OC(C)C)c2)n2c-3cc3cc(-c4cnc([C@@H]5CCCN5C(=O)[C@@H](NC(=O)OC)C(C)C)[nH]4)ccc32)[nH]1)C(C)C (some centres undefined)
EC90 [5]: 0.08 nM | EC90 [1]: 0.5 nM | EC90 [6]: 0.01 nM | EC90 [3]: 145 nM | EC90 [4]: 34 nM

COC(=O)N[C@H](C(=O)N1CCC[C@H]1c1ncc(-c2ccc3c(c2)cc2n3C(c3ccc(OC(F)(F)F)cc3)Oc3cc(-c4cnc([C@@H]5C[C@@H](F)CN5C(=O)[C@@H](NC(=O)OC)C(C)C)[nH]4)cc(F)c3-2)[nH]1)C(C)C (some centres undefined)
EC90 [6]: 0.03 nM | EC90 [2]: 0.008 nM | EC90 [3]: 13 nM | EC90 [4]: 0.3 nM

COC(=O)N[C@H](C(=O)N1CCC[C@H]1c1ncc(-c2cc(F)c3c(c2)OC(c2ccc(OC)cc2)n2c-3cc3cc(-c4cnc([C@@H]5CCCN5C(=O)[C@@H](NC(=O)OC)C(C)C)[nH]4)ccc32)[nH]1)C(C)C (some centres undefined)
EC90 [1]: 0.2 nM | EC90 [6]: 0.01 nM | EC90 [3]: 5 nM | EC90 [4]: 3 nM

COC(=O)N[C@H](C(=O)N1CCC[C@H]1c1ncc(-c2ccc3c(c2)cc2n3C(c3cccc(OC(F)(F)F)c3)Oc3cc(-c4cnc([C@@H]5C[C@@H](F)CN5C(=O)[C@@H](NC(=O)OC)C(C)C)[nH]4)ccc3-2)[nH]1)C(C)C (some centres undefined)
EC90 [1]: 1.8 nM | EC90 [6]: 0.02 nM | EC90 [3]: 48 nM | EC90 [4]: 1.7 nM

CCOc1cccc(C2Oc3cc(-c4cnc([C@@H]5C[C@@H](F)CN5C(=O)[C@@H](NC(=O)OC)C(C)C)[nH]4)cc(F)c3-c3cc4cc(-c5cnc([C@@H]6CCCN6C(=O)[C@@H](NC(=O)OC)C(C)C)[nH]5)ccc4n32)c1 (some centres undefined)
EC90 [5]: 0.1 nM | EC90 [6]: 0.01 nM | EC90 [3]: 17 nM | EC90 [4]: 0.4 nM

CCOc1cccc(C2Oc3cc(-c4cnc([C@@H]5C[C@@H](F)CN5C(=O)[C@@H](NC(=O)OC)C(C)C)[nH]4)cc(F)c3-c3cc4cc(-c5cnc([C@@H]6C[C@@H](F)CN6C(=O)[C@@H](NC(=O)OC)C(C)C)[nH]5)ccc4n32)c1 (some centres undefined)
EC90 [5]: 0.6 nM | EC90 [1]: 3 nM | EC90 [6]: 0.01 nM | EC90 [3]: 69 nM | EC90 [4]: 0.2 nM

COC(=O)N[C@H](C(=O)N1CCC[C@H]1c1ncc(-c2cc3c(c(-c4ccccc4)c2)-c2cc4cc(-c5cnc([C@@H]6CCCN6C(=O)[C@@H](NC(=O)OC)C(C)C)[nH]5)ccc4n2CO3)[nH]1)C(C)C
EC90 [5]: 47 nM | EC90 [1]: 1 nM | EC90 [6]: 1 nM | EC90 [3]: 108 nM | EC90 [4]: 250 nM
